pIC50: −log10 of the molar value. The source made the active and inactive calls. The calls are words filed in the database; no cut-off is given here.
Key:
[1] = tested on: Plasmodium falciparum; experiment: Antimalarial activity against chloroquine-sensitive Plasmodium falciparum 3D7 infected in […] after 72 hrs by SYBR Green I-based fluorescence method; assay type: functional, organism-based; details: for pIC50: 3D7, 72 h
[2] = target: Plasmepsin II (Plasmodium falciparum) (UniProt P46925); experiment: Inhibition of Plasmodium falciparum plasmepsin-2 after 60 mins by fluorescence assay
Chain of Plasmepsin II (Plasmodium falciparum) (P46925 125-453 limits assumed): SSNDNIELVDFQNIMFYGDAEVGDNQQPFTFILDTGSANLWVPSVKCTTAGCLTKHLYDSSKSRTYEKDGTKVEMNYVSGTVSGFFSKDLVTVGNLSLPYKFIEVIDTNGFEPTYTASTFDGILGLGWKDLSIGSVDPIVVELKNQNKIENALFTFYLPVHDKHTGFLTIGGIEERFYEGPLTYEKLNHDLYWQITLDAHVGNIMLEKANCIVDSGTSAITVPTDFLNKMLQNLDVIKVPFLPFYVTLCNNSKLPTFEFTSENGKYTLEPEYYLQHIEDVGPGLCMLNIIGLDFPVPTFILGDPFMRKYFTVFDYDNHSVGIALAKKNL

[3] = tested on: Plasmepsin IV (Plasmodium falciparum); experiment: Inhibition of Plasmodium falciparum plasmepsin-4 after 60 mins by fluorescence assay
[4] = tested on: Plasmodium falciparum; experiment: Antimalarial activity against chloroquine and pyrimethamine-resistant Plasmodium falciparum Dd2 infected in […] after 48 hrs by SYBR Green I-based fluorescence method; assay type: functional
[5] = target: T1, Cytochrome P450 1A2 (Homo sapiens, UniProt P05177); experiment: Inhibition of human recombinant CYP1A2 after 30 mins; assay type: ADME; details: recombinant enzyme, 0.5 h
T1 sequence (P05177 whole entry): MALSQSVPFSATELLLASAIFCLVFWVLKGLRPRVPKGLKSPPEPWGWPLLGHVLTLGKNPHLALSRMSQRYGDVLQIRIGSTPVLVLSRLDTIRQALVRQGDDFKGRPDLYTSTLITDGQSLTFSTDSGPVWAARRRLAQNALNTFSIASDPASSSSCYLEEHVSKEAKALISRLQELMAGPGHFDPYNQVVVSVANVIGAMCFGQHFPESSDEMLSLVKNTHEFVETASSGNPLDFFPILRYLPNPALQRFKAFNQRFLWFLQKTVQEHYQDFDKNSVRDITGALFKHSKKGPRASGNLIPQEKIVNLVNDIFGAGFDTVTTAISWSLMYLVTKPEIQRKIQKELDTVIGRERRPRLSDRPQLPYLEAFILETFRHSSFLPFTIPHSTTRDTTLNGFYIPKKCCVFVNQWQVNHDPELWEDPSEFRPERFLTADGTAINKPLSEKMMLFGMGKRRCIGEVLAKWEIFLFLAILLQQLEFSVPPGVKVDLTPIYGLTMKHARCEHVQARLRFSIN

[6] = target: Cytochrome P450 2C19 (Homo sapiens, UniProt P33261); experiment: Inhibition of human recombinant CYP2C19 after 30 mins; assay type: ADME; details: recombinant enzyme, 0.5 h
Chain of Cytochrome P450 2C19 (P33261 whole entry): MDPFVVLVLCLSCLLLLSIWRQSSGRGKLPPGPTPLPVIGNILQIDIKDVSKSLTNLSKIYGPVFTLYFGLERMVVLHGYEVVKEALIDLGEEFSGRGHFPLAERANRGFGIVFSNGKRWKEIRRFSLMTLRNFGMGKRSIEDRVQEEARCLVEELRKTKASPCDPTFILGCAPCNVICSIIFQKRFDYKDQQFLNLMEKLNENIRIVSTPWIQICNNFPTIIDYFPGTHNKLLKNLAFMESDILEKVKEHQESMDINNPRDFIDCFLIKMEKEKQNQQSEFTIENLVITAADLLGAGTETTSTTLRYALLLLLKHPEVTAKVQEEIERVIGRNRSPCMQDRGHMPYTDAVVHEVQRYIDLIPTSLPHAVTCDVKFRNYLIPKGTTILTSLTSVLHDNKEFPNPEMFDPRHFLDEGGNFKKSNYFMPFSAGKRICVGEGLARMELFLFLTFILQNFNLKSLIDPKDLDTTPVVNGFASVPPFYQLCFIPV

[7] = Plasma concentration in Plasmodium chabaudi ASS infected NIH mouse at 100 mg/kg, po qd measured 6 hrs after post last dose on day 3; assay type: ADME, organism-based; parameters: dose 100 mg/kg, route oral
Method in brief: (§1)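 P. chabaudi-infected mice were dosed orally once daily for four days, starting four hours post-infection. Plasma compound levels were measured at 1, 6 and 24 h after the last dose on Day 3.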

[8] = Plasma concentration in Plasmodium chabaudi ASS infected NIH mouse at 100 mg/kg, po qd measured 1 hr after post last dose on day 3; assay type: ADME, organism-based; parameters: dose 100 mg/kg, route oral; method in brief: as §1
[9] = tested on: HepG2; experiment: Cytotoxicity against human HepG2 cells after 72 hrs; assay type: cell-based; details: hepg2, 72 h
[10] = tested on: Plasmodium chabaudi; experiment: Antimalarial activity against Plasmodium chabaudi ASS infected in NIH mouse assessed as inhibition of parasitemia at 100 mg/kg, po qd for 4 days; assay type: functional; details: 96 h
Method in brief: (§2)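 Mice infected with P. chabaudi were given oral doses once daily for four days, starting four hours after infection. Parasitemia was read on Day 4 postinoculation and expressed as percent inhibition of parasitemia.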

[11] = Plasma concentration in Plasmodium chabaudi ASS infected NIH mouse at 100 mg/kg, po qd measured 24 hrs after post last dose on day 3; assay type: ADME, organism-based; parameters: dose 100 mg/kg, route oral; method in brief: as §1
[12] = tested on: Plasmodium falciparum; experiment: Antimalarial activity against chloroquine-sensitive Plasmodium falciparum 3D7 infected in […] after 48 hrs by SYBR Green I-based fluorescence method; assay type: functional, organism-based
[13] = target: Cytochrome P450 2D6 (Homo sapiens, UniProt P10635); experiment: Inhibition of human recombinant CYP2D6 after 30 mins; assay type: ADME; details: recombinant enzyme, 0.5 h
Chain of Cytochrome P450 2D6 (P10635 whole entry): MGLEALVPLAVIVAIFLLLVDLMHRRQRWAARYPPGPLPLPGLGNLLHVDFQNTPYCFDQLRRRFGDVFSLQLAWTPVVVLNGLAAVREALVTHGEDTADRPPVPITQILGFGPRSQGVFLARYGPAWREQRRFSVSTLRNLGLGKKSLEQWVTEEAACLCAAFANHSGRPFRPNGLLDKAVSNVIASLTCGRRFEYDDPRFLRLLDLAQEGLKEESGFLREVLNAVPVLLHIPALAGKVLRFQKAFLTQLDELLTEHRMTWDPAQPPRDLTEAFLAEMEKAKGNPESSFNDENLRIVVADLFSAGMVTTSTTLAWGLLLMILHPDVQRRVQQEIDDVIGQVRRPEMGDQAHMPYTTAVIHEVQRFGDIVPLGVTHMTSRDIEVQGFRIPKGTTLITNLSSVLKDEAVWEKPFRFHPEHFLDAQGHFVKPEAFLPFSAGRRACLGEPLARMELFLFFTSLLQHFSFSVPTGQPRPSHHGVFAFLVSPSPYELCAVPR

[14] = target: Cytochrome P450 2C9 (Homo sapiens, UniProt P11712); experiment: Inhibition of human recombinant CYP2C9 after 30 mins; assay type: ADME; details: recombinant enzyme, 0.5 h
Chain of Cytochrome P450 2C9 (P11712 whole entry): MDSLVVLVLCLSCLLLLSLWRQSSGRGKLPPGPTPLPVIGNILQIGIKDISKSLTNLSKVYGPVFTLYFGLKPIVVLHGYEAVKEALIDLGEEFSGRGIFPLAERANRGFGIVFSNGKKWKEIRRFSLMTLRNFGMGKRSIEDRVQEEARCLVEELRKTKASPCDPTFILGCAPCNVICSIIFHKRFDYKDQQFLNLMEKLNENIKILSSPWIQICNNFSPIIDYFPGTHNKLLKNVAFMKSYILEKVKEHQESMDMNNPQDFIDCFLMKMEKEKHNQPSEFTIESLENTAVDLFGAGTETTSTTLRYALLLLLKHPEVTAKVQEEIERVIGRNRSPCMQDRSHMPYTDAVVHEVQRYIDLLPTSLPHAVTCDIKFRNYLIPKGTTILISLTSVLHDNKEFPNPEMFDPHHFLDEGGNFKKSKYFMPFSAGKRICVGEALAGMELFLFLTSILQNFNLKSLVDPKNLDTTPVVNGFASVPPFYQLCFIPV

[15] = target: Cytochrome P450 3A4 (Homo sapiens, UniProt P08684); experiment: Inhibition of human recombinant CYP3A4 after 30 mins; assay type: ADME; details: recombinant enzyme, 0.5 h
Chain of Cytochrome P450 3A4 (P08684 whole entry): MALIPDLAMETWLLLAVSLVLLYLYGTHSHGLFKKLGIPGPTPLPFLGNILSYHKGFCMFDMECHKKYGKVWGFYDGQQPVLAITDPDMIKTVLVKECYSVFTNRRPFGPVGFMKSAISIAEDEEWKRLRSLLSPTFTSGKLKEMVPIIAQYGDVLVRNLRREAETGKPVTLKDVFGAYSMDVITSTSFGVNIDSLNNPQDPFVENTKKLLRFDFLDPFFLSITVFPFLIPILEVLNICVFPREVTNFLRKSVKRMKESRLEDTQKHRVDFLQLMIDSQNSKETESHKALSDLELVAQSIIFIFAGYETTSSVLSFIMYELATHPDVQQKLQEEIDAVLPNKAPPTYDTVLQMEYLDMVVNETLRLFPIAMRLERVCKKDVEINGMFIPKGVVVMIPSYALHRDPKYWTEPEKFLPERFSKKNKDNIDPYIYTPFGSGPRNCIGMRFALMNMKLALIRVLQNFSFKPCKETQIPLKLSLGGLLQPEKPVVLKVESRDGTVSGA

[16] = target: Plasmepsin V (Plasmodium falciparum (isolate 3D7), UniProt Q8I6Z5); experiment: (§3) Inhibition of Plasmodium falciparum […] plasmepsin-5 using DABCYL-GNKRTLAQKQG-EDANS as substrate measured every 15 mins of 75 mins by fluorescence assay
Chain of Plasmepsin V (Q8I6Z5 whole entry): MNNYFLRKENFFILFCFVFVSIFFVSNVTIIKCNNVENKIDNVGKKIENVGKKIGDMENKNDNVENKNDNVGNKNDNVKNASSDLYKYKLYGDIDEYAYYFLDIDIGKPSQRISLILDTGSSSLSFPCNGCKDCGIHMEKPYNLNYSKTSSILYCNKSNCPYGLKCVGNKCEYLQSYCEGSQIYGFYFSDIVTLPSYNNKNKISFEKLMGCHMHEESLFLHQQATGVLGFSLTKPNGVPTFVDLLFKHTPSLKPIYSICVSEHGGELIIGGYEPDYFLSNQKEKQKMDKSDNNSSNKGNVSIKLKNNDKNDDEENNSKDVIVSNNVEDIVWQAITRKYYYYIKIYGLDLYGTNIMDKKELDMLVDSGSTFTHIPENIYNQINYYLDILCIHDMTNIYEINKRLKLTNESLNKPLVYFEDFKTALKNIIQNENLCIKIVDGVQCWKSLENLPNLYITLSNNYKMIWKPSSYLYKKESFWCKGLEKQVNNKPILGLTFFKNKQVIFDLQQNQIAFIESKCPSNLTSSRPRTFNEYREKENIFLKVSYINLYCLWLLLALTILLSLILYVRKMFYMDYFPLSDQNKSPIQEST

[17] = target: Plasmepsin V (Plasmodium falciparum (isolate 3D7)) (UniProt Q8I6Z5); experiment: as §3
Chain of Plasmepsin V (Plasmodium falciparum (isolate 3D7)) (Q8I6Z5 whole entry, looked up): as the sequence (Q8I6Z5 whole entry) above

[18] = tested on: Plasmodium chabaudi; experiment: Antimalarial activity against Plasmodium chabaudi ASS infected in NIH mouse assessed as inhibition of parasitemia at 110 mg/kg, po qd for 4 days; assay type: functional; details: 96 h; method in brief: as §2
[19] = Plasma concentration in Plasmodium chabaudi ASS infected NIH mouse at 110 mg/kg, po qd measured 30 mins after post last dose on day 3; assay type: ADME, organism-based; parameters: dose 110 mg/kg, route oral
[20] = Plasma concentration in Plasmodium chabaudi ASS infected NIH mouse at 110 mg/kg, po qd measured 24 hrs after post last dose on day 3; assay type: ADME, organism-based; parameters: dose 110 mg/kg, route oral; method in brief: as §1
[21] = Selectivity ratio of IC50 for human BACE1 to IC50 for Plasmodium falciparum plasmepsin-2
[22] = Selectivity ratio of IC50 for human cathepsin E to IC50 for Plasmodium falciparum plasmepsin-2
[23] = Selectivity ratio of IC50 for human cathepsin D to IC50 for Plasmodium falciparum plasmepsin-2

## COc1ccc(C2(c3ccc(OC)cc3)NC(=N)N(C3CCCC3)C2=O)cc1
[1]
  pIC50: 6.21

## COc1ccc(C2(c3ccc(OC)cc3)NC(=N)N(C3CCNCC3)C2=O)cc1
[1]
  pIC50: < 5.30

## COc1ccc(C2(c3ccc(OC)cc3)NC(=N)N(C3CCC3)C2=O)cc1
[1]
  pIC50: 6.14

## COc1ccc(C2(c3ccc(OC)cc3)NC(=N)N(C3CCC(O)CC3)C2=O)cc1 (configuration not stated)
[1]
  pIC50: 4.83

## Cc1ccc(C2(c3ccc(C)cc3)NC(=N)N(C3CCCCC3)C2=O)cc1
[1]
  pIC50: 5.90

## COc1ccc(C2(c3ccc(OC)cc3)NC(=O)N(C3CCCCC3)C2=O)cc1
[1]
  inhibition: inactive
[2]
  inhibition: inactive
[3]
  inhibition: inactive

## COc1ccc(C2(c3ccc(OC)cc3)NC(=S)N(C3CCCCC3)C2=O)cc1
[1]
  inhibition: inactive
[2]
  inhibition: inactive

## COc1ccc(C2(c3ccc(OC)cc3)NC(=N)N(C3CCN(C)CC3)C2=O)cc1
[1]
  pIC50: 6.16

## COc1ccc(C2(c3ccc(OC)cc3)NC(=N)N(c3ccccc3)C2=O)cc1
[1]
  pIC50: 4.00

## COc1ccc(C2(c3ccc(OC)cc3)NC(=N)N(CC3CCCCC3)C2=O)cc1
[4]
  inhibition: Active
[5]
  inhibition (INH): Not Active
[6]
  inhibition (INH): Not Active
[1]
  pIC50: 6.42
[7]
  concentration at 6 h: 2190 ng/mL
[8]
  concentration at 1 h: 2520 ng/mL
[9]
  Activity: Toxic
[10]
  inhibition in vivo at 100 mg/kg: 73%
[11]
  concentration at 24 h: 7 ng/mL
[12]
  inhibition: Active
[13]
  inhibition (INH): Not Active
[14]
  inhibition (INH): Not Active
[15]
  inhibition (INH): Active

## CCOc1ccc(C2(c3ccc(OCC)cc3)NC(=N)N(C3CCCCC3)C2=O)cc1
[1]
  pIC50: 6.33

## COc1ccc(C2(c3ccc(OC)cc3)NC(=N)N(CCCc3ccccc3)C2=O)cc1
[1]
  pIC50: 6.29

## COc1cccc(C2(c3cccc(-c4cccnc4)c3)NC(=N)N(C3CCCCC3)C2=O)c1 (racemic)
[1]
  pIC50: 6.10

## COc1ccc(C2(c3ccc(OC)cc3)NC(=N)N(CC3CCOCC3)C2=O)cc1
[4]
  inhibition: Active
[5]
  inhibition (INH): Not Active
[6]
  inhibition (INH): Not Active
[1]
  pIC50: 6.33
[7]
  concentration at 6 h: 3030 ng/mL
[8]
  concentration at 1 h: 10400 ng/mL
[9]
  Activity: Toxic
[10]
  inhibition in vivo at 100 mg/kg: 41%
[11]
  concentration at 24 h: 123 ng/mL
[12]
  inhibition: Active
[13]
  inhibition (INH): Not Active
[14]
  inhibition (INH): Not Active
[15]
  inhibition (INH): Active

## COc1ccc(C2(c3ccc(OC)cc3)NC(=N)N(C3CC3)C2=O)cc1
[1]
  pIC50: 5.39

## N=C1NC(c2cccc(Cl)c2)(c2cccc(Cl)c2)C(=O)N1C1CCCCC1
[1]
  pIC50: 5.97

## N=C1NC(c2ccc(OC(F)(F)F)cc2)(c2ccc(OC(F)(F)F)cc2)C(=O)N1C1CCCCC1
[1]
  pIC50: 5.66

## N=C1NC(c2ccccc2)(c2cccc(OCc3ccccc3)c2)C(=O)N1C1CCCCC1 (racemic)
[1]
  pIC50: 6.19

## N=C1NC(c2ccccc2)(c2ccccc2)C(=O)N1C1CCCCC1
[1]
  pIC50: 5.41

## COc1ccc(C2(c3ccc(OC)cc3)NC(=N)N(C3CCCCCC3)C2=O)cc1
[1]
  pIC50: 6.37

## COc1ccc(C2(c3ccc(OC)cc3)NC(=N)N(C)C2=O)cc1
[1]
  pIC50: 5.10

## COc1ccc(C2(c3cccc(-c4ccccc4)c3)NC(=N)N(C3CCCCC3)C2=O)cc1 (racemic)
[1]
  pIC50: 5.83

## COc1ccc(C2(c3ccc(OC)cc3)NC(=N)N(C(C)C)C2=O)cc1
[1]
  pIC50: 5.78

## N=C1NC(c2ccccc2)(c2cccc(Oc3ccccc3)c2)C(=O)N1C1CCCCC1 (racemic)
[1]
  pIC50: 6.37

## CCC(CN1C(=N)NC(c2ccc(OC)cc2)(c2ccc(OC)cc2)C1=O)c1ccccc1 (configuration not stated)
[1]
  pIC50: 6.61

## Cc1cccc(C)c1OCC(=O)N[C@@H](Cc1ccccc1)[C@@H](O)C[C@H](Cc1ccccc1)NC(=O)[C@H](C(C)C)N1CCCNC1=O [LOPINAVIR]
[16]
  pIC50: < 4.70

## COc1ccc(C2(c3ccc(OC)cc3)NC(=N)N(Cc3ccccc3)C2=O)cc1
[1]
  pIC50: 6.07

## COc1ccc(C2(c3cccc(-c4ccccn4)c3)NC(=N)N(C3CCCCC3)C2=O)cc1 (racemic)
[1]
  pIC50: 5.74

## CCN1C(=N)NC(c2ccc(OC)cc2)(c2ccc(OC)cc2)C1=O
[1]
  pIC50: 5.40

## COc1cccc(C2(c3cccc(OC)c3)NC(=N)N(C3CCCCC3)C2=O)c1
[1]
  pIC50: 6.11
[17]
  inhibition: inactive

## N=C1NC(c2cccc(-c3cccnc3)c2)(c2cccc(-c3cccnc3)c2)C(=O)N1C1CCCCC1
[1]
  pIC50: 6.14

## CC(C)(C)N1C(=N)NC(c2ccccc2)(c2ccccc2)C1=O
[1]
  pIC50: < 4.00

## COc1cccc(C2(c3cccc(-c4ccncc4)c3)NC(=N)N(C3CCCCC3)C2=O)c1 (racemic)
[1]
  pIC50: 6.50

## COc1ccc(C2(c3ccc(OC)cc3)NC(=N)N(CCc3ccccc3)C2=O)cc1
[1]
  pIC50: 5.62

## COc1ccc(C2(c3ccc(OC)cc3)NC(=N)N(C3CCN(C(=O)OC(C)(C)C)CC3)C2=O)cc1
[1]
  pIC50: 6.36

## COc1ccc(C2(c3cccc(-c4cccnc4)c3)NC(=N)N(C3CCCCC3)C2=O)cc1 (racemic)
[1]
  pIC50: 6.23

## COc1ccc(C2(c3ccccc3)NC(=N)N(C3CCCCC3)C2=O)cc1 (racemic)
[1]
  pIC50: 6.27

## COc1ccc(C2(c3ccc(OC)cc3)NC(=N)N(C3CCOCC3)C2=O)cc1
[4]
  inhibition: Active
[18]
  inhibition in vivo at 110 mg/kg: 63%
[5]
  inhibition (INH): Not Active
[6]
  inhibition (INH): Not Active
[1]
  pIC50: 6.34
[9]
  Activity: Toxic
[12]
  inhibition: Active
[13]
  inhibition (INH): Not Active
[19]
  concentration at 0.5 h: 4140 ng/mL
[20]
  concentration at 24 h: 29 ng/mL
[14]
  inhibition (INH): Not Active
[15]
  inhibition (INH): Active

## N=C1NC(c2ccc(Cl)cc2)(c2ccc(Cl)cc2)C(=O)N1C1CCCCC1
[1]
  pIC50: 5.97

## COc1cccc(C2(c3ccccc3)NC(=N)N(C3CCCCC3)C2=O)c1 (racemic)
[1]
  pIC50: 6.04

## N=C1NC(c2ccccc2)(c2ccccc2)C(=O)N1Cc1ccccc1
[1]
  pIC50: 5.08

## CCCN1C(=N)NC(c2ccc(OC)cc2)(c2ccc(OC)cc2)C1=O
[1]
  pIC50: 5.94

## N=C1NC(c2ccccc2)(c2cccc(-c3cccnc3)c2)C(=O)N1C1CCCCC1 (racemic)
[1]
  pIC50: 6.12
[17]
  inhibition: inactive
[21]
  Ratio IC50: > 1000
[22]
  Ratio IC50: 200
[23]
  Ratio IC50: > 1000

## Cc1cccc(C2(c3cccc(C)c3)NC(=N)N(C3CCCCC3)C2=O)c1
[1]
  pIC50: 6.27

— ChEMBL document CHEMBL3108756, “Evaluation of aminohydantoins as a novel class of antimalarial agents” (ACS Med Chem Lett, 2014)
